Test results reported in ChEMBL document CHEMBL1133528, “Syntheses of 4'-C-ethynyl-beta-D-arabino- and 4'-C-ethynyl-2'-deoxy-beta-D-ribo-pentofuranosylpyrimidines and -purines and evaluation of their anti-HIV activity” (J Med Chem, 2000).

Experiments:
MT4 = experiment: Tested in vitro against MT-4 cells using MTT assay; type: functional; settings: Homo sapiens
How it was run: (§1)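 MT-4 cells (2 × 10⁴/mL) infected with 100 TCID₅₀ HIV-1_LAI, grown with drug dilution series 7 days at 37 °C. MTT added, 2 h at 37 °C, formazan dissolved in acidified 2-propanol with 4% Triton X-100, absorbance at 570 nm. Triplicates. EC₅₀ is concentration suppressing HIV-1 replication by 50%. SI calculated as CC₅₀/EC₅₀.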

HeLa [1] = experiment: (§2) Tested in vitro against HIV-1 104pre from HeLa-CD4-[…]-beta gal-cells using MAGI assay; type: functional, cell-based; settings: Homo sapiens
How it was run: (§3)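 HeLa-CD4-LTR-β-gal indicator cells seeded at 10⁴ cells/well, cultured 24 h, then exposed to HIV-1_104pre at 30 TCID₅₀ for 2 h at 37 °C. Drug series added 2 h before or 2 h after virus, kept present without washing. At 48 h cells fixed (1% formaldehyde, 0.2% glutaraldehyde in PBS), X-Gal stained, blue infected cells counted under microscope.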

[2] = molecular target: Human immunodeficiency virus type 1 reverse transcriptase (Human immunodeficiency virus 1) (UniProt Q72547); experiment: Selectivity index expressed as CC50/EC50; type: functional; how it was run: as §1
HeLa [3] = experiment: as §2; type: functional, cell-based, human immunodefficiency virus type 1; settings: Homo sapiens; how it was run: as §3

C#C[C@]1(CO)O[C@@H](n2cc(Br)c(N)nc2=O)C[C@@H]1O
CC50 (MT4): > 100000 nM

C#C[C@]1(CO)O[C@@H](n2cnc3c(O)ncnc32)C[C@@H]1O
EC50 (HeLa [1]): 830 nM | CC50 (MT4): 216000 nM | SI [2]: 14.4

C#C[C@]1(CO)O[C@@H](n2cnc3c(=O)[nH]c(N)nc32)C[C@@H]1O
EC50 (HeLa [3]): 7.1 nM | CC50 (MT4): 1500 nM | SI [2]: 1070

C#C[C@]1(CO)O[C@@H](n2cc(CC)c(=O)[nH]c2=O)C[C@@H]1O
CC50 (MT4): > 360000 nM

C#C[C@]1(CO)O[C@@H](n2cnc3c(N)nc(N)nc32)C[C@@H]1O
EC50 (HeLa [1]): 1.9 nM | CC50 (MT4): 820 nM | SI [2]: 2730

C#C[C@]1(CO)O[C@@H](n2cc(C)c(N)nc2=O)C[C@@H]1O
EC50 (HeLa [1]): 5.7 nM | CC50 (MT4): 700 nM | SI [2]: 63

C#C[C@]1(CO)O[C@@H](n2cc(I)c(N)nc2=O)C[C@@H]1O
CC50 (MT4): > 100000 nM

C#C[C@]1(CO)O[C@@H](n2cnc3cncnc32)C[C@@H]1O
EC50 (HeLa [1]): 132000 nM | CC50 (MT4): > 380000 nM | SI [2]: > 3.2

C#C[C@]1(CO)O[C@@H](n2cnc3c(N)ncnc32)C[C@@H]1O
EC50 (HeLa [1]): 6.8 nM | CC50 (MT4): 11700 nM | SI [2]: 975

Cc1cn([C@H]2C[C@H](N=[N+]=[N-])[C@@H](CO)O2)c(=O)[nH]c1=O [ZIDOVUDINE]
EC50 (HeLa [1]): 2 nM | CC50 (MT4): > 100000 nM | SI [2]: > 2630

C#C[C@]1(CO)O[C@@H](n2cc(Cl)c(N)nc2=O)C[C@@H]1O
CC50 (MT4): > 100000 nM

C#C[C@]1(CO)O[C@@H](n2cc(I)c(=O)[nH]c2=O)C[C@@H]1O
EC50 (HeLa [1]): 360 nM | CC50 (MT4): > 260000 nM | SI [2]: > 765

C#C[C@]1(CO)O[C@@H](n2cc(F)c(N)nc2=O)C[C@@H]1O
EC50 (HeLa [1]): 2 nM | CC50 (MT4): > 100000 nM | SI [2]: > 3330

C#C[C@]1(CO)O[C@@H](n2cc(F)c(=O)[nH]c2=O)C[C@@H]1O
CC50 (MT4): 3400 nM

C#C[C@]1(CO)O[C@@H](n2cc(Cl)c(=O)[nH]c2=O)C[C@@H]1O
CC50 (MT4): 81700 nM | SI [2]: 13.6

C#C[C@]1(CO)O[C@@H](n2cc(Br)c(=O)[nH]c2=O)C[C@@H]1O
CC50 (MT4): > 100000 nM | SI [2]: > 44

C#C[C@]1(CO)O[C@@H](n2ccc(N)nc2=O)C[C@@H]1O
EC50 (HeLa [1]): 0.96 nM | SI [2]: 192

C#C[C@]1(CO)O[C@@H](n2ccc(=O)[nH]c2=O)C[C@@H]1O
CC50 (MT4): > 100000 nM

C#C[C@]1(CO)O[C@@H](n2cc(C)c(=O)[nH]c2=O)C[C@@H]1O
EC50 (HeLa [1]): 400 nM | CC50 (MT4): > 380000 nM | SI [2]: > 623
